# TbMetRS inhib – Trypanosoma brucei MetRS inhibition | inhibition, % at 11.9 µM | 360,000 tested, 0.4% active | purified T. brucei MetRS, ATP depletion, Kinase-Glo luminescence;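 active means inhibition above a per-plate cutoff of the control wells' mean inhibition plus 3 SD, cut at about 5.5% in these data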;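 further: 0% = DMSO wells median and 100% = median of wells with control inhibitor compound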
#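 Material – parasite MetRS enzyme · Medium – HEPES-MgCl2-KCl buffer plus DTT, spermine, BSA, pyrophosphatase · Reagent – ATP, methionine and E. coli bulk tRNA substrates · Times – 15 min enzyme-compound preincubation, 2 h reaction, 10 min detection, 25 °C · Measured by – luminescence of leftover ATP · Evaluation – percent inhibition relative to median high and low control wells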
# SKN-1 block – blocks SKN-1 activity in C. elegans; AID 624304; inhibition, % at 21.8 µM; 360,000 tested, 0.49% active; C. elegans VP596 Pgst-4::GFP/RFP ratio, acrylamide-induced, 24 h;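 active means interference check ratio from 0.5 to 1.5 plus GFP to RFP signal ratio inhibition reaching or exceeding a fixed threshold, cut at about 30% in these data, passing the limit was not always enough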
# Arrestin-AP2 inh – human beta-arrestin and AP2 interaction inhibition; FITC-arrestin peptide / GST-AP2 beads, flow cytometry; AP2 beta2 appendage carries R879A mutation; AID 504490; inhibition, % at 10 µM; 340,000 tested, 0.31% active;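 active means inhibition above a set limit, near 3 SD of compounds lacking own fluorescence, cut at about 54% in these data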;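 further: plate controls were DMSO wells for no effect and 5 µM unlabelled arrestin peptide for full effect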
#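 Material – AP2 appendage R879A on GSH beads · Buffer or medium – PBS with 0.05% Tween 20 and 0.1% BSA · Probe or stimulus – fluorescein-tagged arrestin peptide at 50 nM final · Incubation – compound with beads 12 min RT, then probe 1 h RT · Detection – high-throughput flow cytometry of beads, ex 488, em 535 nm · Evaluation – percent response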
# Rin1-Abl PPI inh – inhibitors of human Rin1-Abl protein interaction. TR-FRET Rin1/Abl binding, biochemical. inhibition, % at 7.35 µM. P00519+Q13671. AID 588664. 360,000 tested, 0.4% active; in the data active means inhibition above about 5%, passing the limit was not always enough
# Target sequence (P00519 whole entry, looked up): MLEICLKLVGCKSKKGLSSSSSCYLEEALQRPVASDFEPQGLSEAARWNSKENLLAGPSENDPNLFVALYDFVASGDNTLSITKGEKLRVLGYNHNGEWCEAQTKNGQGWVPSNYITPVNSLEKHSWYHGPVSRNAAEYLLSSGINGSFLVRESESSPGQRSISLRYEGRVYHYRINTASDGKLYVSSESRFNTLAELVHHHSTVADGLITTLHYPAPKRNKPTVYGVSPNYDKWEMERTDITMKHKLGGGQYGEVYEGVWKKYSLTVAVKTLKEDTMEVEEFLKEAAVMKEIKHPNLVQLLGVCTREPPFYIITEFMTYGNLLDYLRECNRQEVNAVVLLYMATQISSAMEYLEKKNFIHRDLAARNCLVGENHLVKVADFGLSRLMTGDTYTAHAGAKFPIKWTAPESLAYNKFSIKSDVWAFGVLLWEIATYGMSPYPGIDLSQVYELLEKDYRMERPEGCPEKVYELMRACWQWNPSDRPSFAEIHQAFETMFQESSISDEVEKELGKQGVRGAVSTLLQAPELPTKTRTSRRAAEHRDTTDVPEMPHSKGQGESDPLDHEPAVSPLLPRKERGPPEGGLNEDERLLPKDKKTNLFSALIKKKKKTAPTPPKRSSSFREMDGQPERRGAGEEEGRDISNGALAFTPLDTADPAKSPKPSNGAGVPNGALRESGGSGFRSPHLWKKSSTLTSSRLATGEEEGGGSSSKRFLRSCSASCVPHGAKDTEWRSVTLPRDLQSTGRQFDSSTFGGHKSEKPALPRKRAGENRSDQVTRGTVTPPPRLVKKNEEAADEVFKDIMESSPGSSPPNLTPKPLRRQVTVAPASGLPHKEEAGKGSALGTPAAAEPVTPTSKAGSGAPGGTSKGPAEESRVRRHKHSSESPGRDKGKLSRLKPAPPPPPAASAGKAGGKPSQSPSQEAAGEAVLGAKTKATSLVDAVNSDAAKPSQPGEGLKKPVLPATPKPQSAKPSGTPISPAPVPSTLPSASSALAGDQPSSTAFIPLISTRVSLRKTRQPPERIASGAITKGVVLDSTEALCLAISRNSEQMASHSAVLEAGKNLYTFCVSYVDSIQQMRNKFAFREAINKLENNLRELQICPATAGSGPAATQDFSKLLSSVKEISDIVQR
# Target sequence (Q13671 whole entry, looked up): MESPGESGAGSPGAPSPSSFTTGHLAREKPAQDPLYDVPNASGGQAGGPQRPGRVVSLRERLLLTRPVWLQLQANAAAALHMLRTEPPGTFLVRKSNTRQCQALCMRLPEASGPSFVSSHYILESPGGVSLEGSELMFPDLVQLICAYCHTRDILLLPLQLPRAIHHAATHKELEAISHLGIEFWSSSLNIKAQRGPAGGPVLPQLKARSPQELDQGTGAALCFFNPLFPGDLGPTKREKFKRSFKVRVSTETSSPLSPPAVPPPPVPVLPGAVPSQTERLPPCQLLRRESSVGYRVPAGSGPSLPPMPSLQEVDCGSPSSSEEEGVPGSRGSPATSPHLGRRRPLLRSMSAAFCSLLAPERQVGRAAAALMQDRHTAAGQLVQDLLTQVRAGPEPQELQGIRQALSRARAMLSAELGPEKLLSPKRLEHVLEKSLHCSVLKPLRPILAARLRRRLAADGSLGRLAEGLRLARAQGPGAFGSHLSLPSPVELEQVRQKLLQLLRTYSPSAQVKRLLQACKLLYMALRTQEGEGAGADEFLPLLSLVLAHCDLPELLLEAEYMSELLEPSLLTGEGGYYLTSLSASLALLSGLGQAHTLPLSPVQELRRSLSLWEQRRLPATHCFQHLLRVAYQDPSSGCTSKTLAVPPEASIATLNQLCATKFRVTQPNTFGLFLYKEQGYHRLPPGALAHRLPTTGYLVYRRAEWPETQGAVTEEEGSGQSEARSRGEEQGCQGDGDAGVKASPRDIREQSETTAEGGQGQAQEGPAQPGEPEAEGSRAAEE
# MT1-MMP act inh – MT1-MMP (human) activation inhibition; 360,000 tested, 0.061% active; HT1080 RFP-PRO-GFP cells, GFP/RFP ratio fluorescence, overnight; percent of plate control window, DMSO zero; GFP/RFP ratio change, % at 20 µM;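 active means GFP/RFP ratio change of at least 30% with cell ATP level not reduced by more than half and red fluorescence within 50% of control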
#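 Material – HT1080 RFP-PRO-GFP cells · Control set – DMSO wells and RFP-L50D-GFP cells · Incubation – overnight cell settling, then overnight compound exposure, 37 °C, 5% CO2 · Compound dosing – single-point 20 µM compound, 1% DMSO · Read-out – GFP/RFP fluorescence ratio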
# Rin1-Abl confirm – Rin1-Abl interaction inhibition confirmation | shares compounds with Rin1-Abl PPI inh | 1,300 tested, 49% active | inhibition, % at 7.35 µM | TR-FRET Rin1-Abl binding, purified proteins
# GFP quench-1 – counter-screen for Rin1-Abl inhibitors: GFP fluorescence quenchers. AID 602125. 1,300 tested, 8.5% active. inhibitors/quenchers counterscreen. shares compounds with Rin1-Abl PPI inh. inhibition, % at 6.75 µM;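 further: ABL1-eGFP fusion protein alone without its partner RIN1-SBP; 0% = protein with vehicle and 100% = wells lacking protein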
# GFP quench DR – GFP fluorescence interference dose response | AID 602182 | shares compounds with Rin1-Abl PPI inh | IC50, µM | 230 tested, under 10 active | GFP fluorescence interference/quenching counterscreen; call rule not given here;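 further: ABL1-eGFP fusion protein alone without its RIN1 binding partner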
# GFP quench-2 – GFP quenching artifact for Rin1-Abl inhibitor hits; shares compounds with Rin1-Abl PPI inh; GFP fluorescence quenching counterscreen, biochemical; IC50, µM; 25 tested, under 10 active; call rule not given here
# An asterisk follows results filed as active; nt = no result shown. Sampled rows, rich in hits. Any-hit rate of the full collection: about 1.6%. Unless noted, no stated cut-off is given here; in the data, active means inhibition above about 6.5%; inactive means the rest.
SMILES,TbMetRS inhib,SKN-1 block,Arrestin-AP2 inh,Rin1-Abl PPI inh,MT1-MMP act inh,Rin1-Abl confirm,GFP quench-1,GFP quench DR,others
CN1CCN(C(c2ccccn2)c2cc(Cl)c3cccnc3c2O)CC1 (stereo not given),0,11,10,26*,-1,22*,4,>68,
CC1(C(=O)NC2CCCC2)CCC(=O)N1CCOc1ccccc1 (stereo not given),0,0,nt,-1,1,nt,nt,nt,
N#Cc1ccccc1Sc1ccccc1C(=O)NCC(c1ccco1)N1CCCC1 (stereo not given),-1,-22,1,49*,-2,62*,1,>68,GFP quench-2=>68
CCOc1ccccc1N1CCN(C(=O)C(F)(F)F)CC1,0,-19,6,4,-3,nt,nt,nt,
O=c1cc(OCc2ccccc2)cc[nH]1,0,-3,30,96*,0,99*,1,>67,GFP quench-2=>68
O=C(CC1SCCNC1=O)Nc1cc(Cl)cc(Cl)c1 (stereo not given),0,-12,7,11*,1,17*,0,>68,
O=C(CCN1C(=O)[C@@H]2Cc3ccccc3CN2C1=O)NCc1ccc(Cl)cc1,0,-4,-5,29*,-3,-1,0,nt,
COc1ccccc1CNc1nc(NCCN2CCNC2=O)c2sccc2n1,0,2,nt,12*,-4,6.9*,-1,nt,
CCOc1ccc(CCNC(=O)CN2C(=O)CCSc3ccccc32)cc1,-1,10,11,11*,3,1,0,nt,
CN(C(=O)c1cccc(NC(=O)Cc2ccc(NC(=O)C3CCN(C(=O)c4ccccc4)CC3)cc2)c1)C1CCC1,0,10,-20,1,-7,nt,nt,nt,
Nc1ccn([C@@H]2O[C@H](C(=O)NCC(F)(F)F)[C@@H](O)[C@H]2O)c(=O)n1,0,10,nt,2,1,nt,nt,nt,
NS(=O)(=O)c1ccc(NC(=S)NCc2ccccc2)cc1,0,-12,32,0,0,nt,nt,nt,
COc1ccc(NC(=O)CSc2cccc3cccnc23)c(OC)c1,0,6,7,2,2,nt,nt,nt,
COc1ccc(OCC(=O)OCCN2C(=O)c3ccccc3C2=O)cc1,0,2,-1,10*,2,-1,1,nt,
CCC(=O)N1CCC1(C)C(=O)Nc1ccc2c(c1)CCN2C(C)=O (stereo not given),0,-5,nt,-1,-1,nt,nt,nt,
C#CCOCCOCCOCCNc1nc(N2CCN(C(=O)CCCCCCCCCCNC(=O)Cn3cc(CCCCCN)nn3)CC2)nc(N2CCN(C(=O)CCCCCCCCCCNC(=O)[C@@H](CCSC)n3cc(CCO)nn3)CC2)n1,0,6,-5,14*,17,13*,0,nt,
O=C(CCl)Nc1cccc(S(=O)(=O)N2CCCCCC2)c1,1,7,17,0,1,nt,nt,nt,
CCOc1ccc(CN(C)C(=O)CCNC(=O)c2ccco2)cc1,0,5,14,8.6*,-1,-1,1,nt,
Cc1ccc(S(=O)(=O)N2[C@H](CC(=O)c3ccc(F)cc3)OC[C@@H]2C(C)C)cc1,-1,10,nt,nt,-4,nt,nt,nt,
Cc1ccccc1C(=O)NNC(=O)Cc1ccccc1,-1,2,15,9.3*,-1,-1,1,nt,

# Assay outcomes from PubChem BioAssay.
